Casp6 inh – human caspase-6 inhibitors, primary screen, biochemical, VEID-R110 fluorescence, single point, set 2 | P55212 | purified caspase-6, Z-VEID-R110 cleavage fluorescence | inhibition, % at 12.5 µM | actives 0.53% (n = 350,000) | AID 686996, 2013;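 active means mean inhibition across replicates at least about 35%, with every replicate also reaching that limit, limit read from the data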;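 further: 0% = median of neutral control wells and 100% = no fluorescence left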
S100A4 inh HTS – inhibitors of S100A4-myosin IIA peptide binding, primary screen, biochemical, fluorescence polarization, TAMRA-MyoIIA peptide; Protein S100-A4 (Homo sapiens), P26447; inhibition, % at 10.7 µM; actives 0.14% (n = 360,000); AID 652163, 2013;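 active means mean inhibition of at least 70% across replicates, with every replicate also reaching that level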
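Test system – S100A4 monomer (human) · Compound – single-point compound testing · Schedule – 5 min incubation before reading · Probe or stimulus – TAMRA-labelled myosin IIA heavy-chain peptide probe, 5 nM · Benchmarks – neutral control DMSO, positive control TFP · Medium – Calcium-containing HEPES buffer, pH 7.2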
PGC1a acetyl inh – inhibitors of PGC1a acetylation signal, primary screen, cell-based, U2OS, AlphaScreen, inhibitor mode. AID 651687, 2012. actives 0.17% (n = 350,000). inhibition, % at 15.6 µM. AlphaScreen anti-acetyl-lysine; with virally co-expressed GCN5 acetyltransferase;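 active means every replicate shows inhibition of at least 40%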;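 further: 0% = neutral control wells and 100% = positive control wells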
ERAP1 HTS inh – human ERAP1 aminopeptidase inhibitors, primary screen, biochemical, single point, plate reader; recombinant ERAP1, Leu-AMC fluorescence, 60 min; inhibition, % at 10.7 µM; actives 0.15% (n = 340,000);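 active means mean replicate inhibition of at least 30%, or all replicates individually reaching that 30% level; inactive means mean below 30% and not every replicate reaching it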;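 further: 0% = neutral control wells and 100% = L-leucinethiol positive control wells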
Target sequence (Q9NZ08 whole entry, looked up): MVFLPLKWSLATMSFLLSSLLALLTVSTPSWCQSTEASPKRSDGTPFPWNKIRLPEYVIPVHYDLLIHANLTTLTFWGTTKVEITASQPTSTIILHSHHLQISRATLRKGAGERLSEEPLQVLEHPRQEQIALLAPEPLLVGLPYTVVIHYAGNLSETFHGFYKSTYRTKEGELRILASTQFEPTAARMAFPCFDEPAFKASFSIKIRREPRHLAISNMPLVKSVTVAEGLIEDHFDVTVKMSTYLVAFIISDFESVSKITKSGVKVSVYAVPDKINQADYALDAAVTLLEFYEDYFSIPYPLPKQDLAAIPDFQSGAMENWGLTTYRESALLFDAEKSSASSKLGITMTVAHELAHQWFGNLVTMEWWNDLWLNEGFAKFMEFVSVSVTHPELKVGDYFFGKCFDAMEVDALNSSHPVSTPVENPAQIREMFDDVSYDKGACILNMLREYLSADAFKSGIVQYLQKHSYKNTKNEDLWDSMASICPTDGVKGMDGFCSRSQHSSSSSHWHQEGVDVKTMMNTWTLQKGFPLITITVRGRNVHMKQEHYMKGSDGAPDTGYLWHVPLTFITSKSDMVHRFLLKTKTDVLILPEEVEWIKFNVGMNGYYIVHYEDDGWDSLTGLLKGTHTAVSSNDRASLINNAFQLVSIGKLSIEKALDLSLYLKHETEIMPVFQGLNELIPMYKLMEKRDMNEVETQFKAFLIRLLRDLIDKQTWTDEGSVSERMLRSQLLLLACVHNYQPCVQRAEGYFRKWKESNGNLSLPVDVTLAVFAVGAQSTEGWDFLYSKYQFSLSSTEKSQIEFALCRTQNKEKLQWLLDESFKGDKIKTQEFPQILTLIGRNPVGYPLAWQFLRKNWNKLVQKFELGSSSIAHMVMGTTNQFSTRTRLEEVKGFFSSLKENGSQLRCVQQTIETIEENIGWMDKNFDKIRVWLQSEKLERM
Ecoli rRNA inh – reduced GFP signal of wild-type E. coli, primary screen, bacterial rRNA inhibitor project, GFP/RFP fluorescence, OD600, single point | GFP signal change (wild-type ribosome), % (concentration not given with the values) | E. coli WT GFP vs humanized-ribosome RFP mutants, 24 h; hits give low values; DMSO median 0, no signal -100 | actives 1.6% (n = 350,000) | AID 720706, 2013;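 active means significant combined selectivity score with lowered wild-type GFP, culture density cut under 30%, mutant RFP and density less affected; inactive means any of these conditions unmet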
ARNT TACC3 PPI – disruptors of ARNT/TACC3 protein interaction, primary screen, biochemical, AlphaScreen, single concentration; Transforming acidic coiled-coil-containing protein 3 (Homo sapiens), Q9Y6A5; AlphaScreen His-ARNT PAS-B/GST-TACC3 binding, luminescence; TACC3 fragment carries E629A point mutation; inhibition, % at 9.99 µM; actives 0.66% (n = 390,000); AID 623870, 2012;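 active means mean inhibition of replicates at least 50% and at least half of replicates each reaching 50%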;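 further: 0% = complete ARNT plus TACC3 wells and 100% = ARNT alone without TACC3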
* hit, by the source's call. Most compounds without a hit are left out; they make up all but 2.4% or so of the library.

How did Cn1c(=Nc2ccccc2)sc2ccccc21 do in these assays?
Casp6 inh: -2.3; S100A4 inh HTS: -2.2; PGC1a acetyl inh: -5.1; ERAP1 HTS inh: -2.1; Ecoli rRNA inh: -13.1; ARNT TACC3 PPI: 8.6

What do the screens show for `N/C(Cc1ccc(Cl)cc1Cl)=N\OC(=O)Cc1ccccc1`?
Casp6 inh: -3.8; S100A4 inh HTS: 0.1; PGC1a acetyl inh: -5.3; ERAP1 HTS inh: -4.2; Ecoli rRNA inh: -3.2; ARNT TACC3 PPI: -5.7

How did Cc1cc(NC(=O)COC(=O)CSCc2ccc(Cl)c(Cl)c2)no1 do in these assays?
Casp6 inh: 1.3; S100A4 inh HTS: -1.6; ERAP1 HTS inh: 3.9; Ecoli rRNA inh: -22.4*; ARNT TACC3 PPI: 4.8

What do the screens show for `C=CCOc1ccc(CNc2ccc3[nH]c(=O)[nH]c3c2)cc1OCC`?
Casp6 inh: 9.2; S100A4 inh HTS: 1.5; PGC1a acetyl inh: -4.4; ERAP1 HTS inh: -0.5; Ecoli rRNA inh: 3.6; ARNT TACC3 PPI: 5.8

How did O=C(Cn1c(=O)n(Cc2ccco2)c(=O)c2c3c(sc21)CCCCC3)c1ccccc1 do in these assays?
Casp6 inh: 24.6; S100A4 inh HTS: -3.7; PGC1a acetyl inh: 1.9; ERAP1 HTS inh: 3.7; Ecoli rRNA inh: -19.4*; ARNT TACC3 PPI: 1.6

Results for CC(=O)N1CC(=O)N2[C@H](CO)[C@@H](c3ccc(-c4ccc(C#N)cc4)cc3)[C@H]2C1 ?
Casp6 inh: 2.9; S100A4 inh HTS: 129.1*; PGC1a acetyl inh: 7.3; ERAP1 HTS inh: 2.6; Ecoli rRNA inh: 0.5

How did O=C(Oc1c(-c2ccccc2)c(=O)n2c3c(cccc13)CC2)c1ccccc1 do in these assays?
Casp6 inh: -1.1; S100A4 inh HTS: -19.0; PGC1a acetyl inh: -2.8; ERAP1 HTS inh: 5.3; Ecoli rRNA inh: -28.1*

Results for O=C(C1CCC1)N1CC2(C1)[C@@H](c1ccccc1)[C@@H](CO)N2Cc1ccccc1F ?
Casp6 inh: -1.6; S100A4 inh HTS: 7.4; ERAP1 HTS inh: 2.0; Ecoli rRNA inh: -7.7

Results for COc1cccc(C2c3[nH]c4ccccc4c3CCN2Cc2ncc[nH]2)c1 (stereo unspecified) ?
Casp6 inh: -0.8; S100A4 inh HTS: -15.4; PGC1a acetyl inh: -11.7; ERAP1 HTS inh: -1.9; Ecoli rRNA inh: -25.3; ARNT TACC3 PPI: 52.6*

What do the screens show for `N/C(=N\NS(=O)(=O)c1ccccc1C(F)(F)F)c1ccccn1`?
Casp6 inh: 0.1; S100A4 inh HTS: -12.3; PGC1a acetyl inh: -2.8; Ecoli rRNA inh: 14.2; ARNT TACC3 PPI: 41.4

Results for O=C(c1cc(COc2c(F)cccc2F)on1)N1CCc2ccccc2C1 ?
Casp6 inh: 1.1; S100A4 inh HTS: 3.8; PGC1a acetyl inh: 3.5; ERAP1 HTS inh: -0.5; Ecoli rRNA inh: -22.9*; ARNT TACC3 PPI: -1.6

Results for COC(=O)c1c(C(=O)OC)c(-c2ccc(C)cc2)n2c1CCC2 ?
ARNT TACC3 PPI: 3.1

How did CCOC(=O)N1CCN(Cc2ccc(O)c3ncccc23)CC1 do in these assays?
Casp6 inh: -17.0; S100A4 inh HTS: -6.3; ERAP1 HTS inh: -2.2; Ecoli rRNA inh: -13.3

What do the screens show for `COc1ccc(NC(=O)c2ccc(-c3ccc([N+](=O)[O-])cc3)o2)cc1OC`?
Casp6 inh: -1.3; S100A4 inh HTS: -5.6; PGC1a acetyl inh: 7.9; ERAP1 HTS inh: -0.5; Ecoli rRNA inh: -42.3*

How did CC(=O)N/N=C/c1cc(C(C)C)cc(/C=N/NC(C)=O)c1O do in these assays?
Casp6 inh: -11.3; S100A4 inh HTS: -2.2; ERAP1 HTS inh: 4.4; Ecoli rRNA inh: -16.4; ARNT TACC3 PPI: 72.3*

Results for CCOc1ccc(OCc2ccc(C(=O)N3CCc4ccccc4C3)o2)cc1 ?
Casp6 inh: 2.3; S100A4 inh HTS: -0.6; PGC1a acetyl inh: -5.0; ERAP1 HTS inh: -2.3; Ecoli rRNA inh: -28.2*; ARNT TACC3 PPI: -5.6

Results for CN(C)C(=O)c1cccc(-c2ccc3c(c2)[C@H]2[C@H](CCN2C(=O)C2CC2)[C@H](CO)N3)c1 ?
Casp6 inh: 0.6; S100A4 inh HTS: -9.2; PGC1a acetyl inh: 4.2; ERAP1 HTS inh: 1.8; Ecoli rRNA inh: -5.1; ARNT TACC3 PPI: 2.7

How did COc1ccc2c(-c3ccccc3)cc(SCC(=O)N(C)C)nc2c1 do in these assays?
Casp6 inh: -0.3; S100A4 inh HTS: -23.1; PGC1a acetyl inh: -21.2; ERAP1 HTS inh: 2.7; Ecoli rRNA inh: -48.8*; ARNT TACC3 PPI: -4.0

What do the screens show for `COc1cc2sc(C)nc2c2ccccc12`?
Casp6 inh: 40.4*; S100A4 inh HTS: -0.4; ERAP1 HTS inh: 12.9; Ecoli rRNA inh: -5.3; ARNT TACC3 PPI: -7.2

What do the screens show for `COc1ccc(-c2nnc3sc(C(C)N4C(=O)c5ccccc5C4=O)nn23)cc1` (stereo unspecified)?
Casp6 inh: -0.6; S100A4 inh HTS: -4.9; PGC1a acetyl inh: 3.5; ERAP1 HTS inh: 2.7; Ecoli rRNA inh: -44.7*

What do the screens show for `COc1cccc(NC(=O)C[C@@H]2CC[C@@H]3[C@H](COc4ccc(NC(=O)c5ccccc5F)cc4C(=O)N3C)O2)c1`?
Casp6 inh: 2.3; S100A4 inh HTS: -3.2; PGC1a acetyl inh: 0.3; ERAP1 HTS inh: -3.6; Ecoli rRNA inh: -2.4; ARNT TACC3 PPI: 0.7

What do the screens show for `CC(C)(C)[S@@](=O)N1Cc2cc(C(=O)NCCN3CCCC3)nc(-c3cccc(-c4cccc(C#N)c4)c3)c2[C@H]1CCO`?
Casp6 inh: -3.8; S100A4 inh HTS: -23.4; PGC1a acetyl inh: -14.2; ERAP1 HTS inh: 1.8; Ecoli rRNA inh: 4.4; ARNT TACC3 PPI: 3.7

What do the screens show for `CC(NCCC1(Cc2ccccc2Cl)CCOC(C)(C)C1)c1cccs1` (stereo unspecified)?
Casp6 inh: -2.1; S100A4 inh HTS: -0.7; PGC1a acetyl inh: -2.3; ERAP1 HTS inh: 0.3; Ecoli rRNA inh: -38.8*; ARNT TACC3 PPI: -3.4

What do the screens show for `CC(C)NC(=O)Nc1ccc2c(c1)C(=O)N([C@@H](C)CO)C[C@@H](C)[C@@H](CN(C)C(=O)Nc1ccccc1)OCCCC[C@@H](C)O2`?
S100A4 inh HTS: 4.1; PGC1a acetyl inh: 8.5; Ecoli rRNA inh: -2.3

What do the screens show for `CCc1nnc(NS(=O)(=O)c2ccc(NC(=S)NC(=O)/C=C/c3ccccc3)cc2)s1`?
Casp6 inh: 20.8; S100A4 inh HTS: 0.7; ERAP1 HTS inh: -0.6; Ecoli rRNA inh: -37.0*; ARNT TACC3 PPI: 12.6

From PubChem BioAssay
